Active and inactive are the calls of the source. No cut-off for these calls is given here.
Assays:
[1] = Cytotoxicity against human MRC5 SV2 cells after 72 hrs by resazurin dye-based fluorimetric analysis; assay type: cell-based; conditions: MRC-5 SV2, 72 h
Peritoneal macrophage = experiment: Cytotoxicity against mouse primary peritoneal macrophages after 72 hrs by resazurin dye-based fluorimetric analysis; assay type: cell-based
[2] = Drug metabolism in mouse liver microsomes assessed as CYP450 mediated compound […] by measuring parent compound remaining at 5 uM after 15 mins in presence of NADPH by UPLC/MS/ESI analysis; assay type: ADME; conditions: read-out: Stability
[3] = Drug metabolism in mouse liver microsomes assessed as UGT mediated compound […] by measuring parent compound remaining at 5 uM after 15 mins in presence of UDPGA by UPLC/MS/ESI analysis; assay type: ADME; conditions: 0.25 h
Outline: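 Metabolic stability was run with mouse liver microsomal fraction (S9) and read as percent parent compound remaining over incubation time. Diclofenac served as the reference compound.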

[4] = Drug metabolism in human liver microsomes assessed as CYP450 mediated compound […] by measuring parent compound remaining at 5 uM after 30 mins in presence of NADPH by UPLC/MS/ESI analysis; assay type: ADME; conditions: read-out: Stability
[5] = Drug metabolism in human liver microsomes assessed as CYP450 mediated compound […] by measuring parent compound remaining at 5 uM after 60 mins in presence of NADPH by UPLC/MS/ESI analysis; assay type: ADME; conditions: read-out: Stability
[6] = Drug metabolism in human liver microsomes assessed as UGT mediated compound […] by measuring parent compound remaining at 5 uM after 60 mins in presence of UDPGA by UPLC/MS/ESI analysis; assay type: ADME; conditions: read-out: Stability
[7] = test system: Trypanosoma brucei brucei; experiment: Antitrypanosomal activity against Trypanosoma brucei brucei Squib 427 infected in Swiss mouse assessed as mouse survival at 25 mg/kg, po bid for 5 days and measured on day 14 post infection; assay type: functional, organism-based
Outline: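 Acute T. b. brucei mouse infection model. Dosing was PO or IP at 10–50 mg/kg, once (SID) or twice (BID) daily for 5 days after infection, with 3 mice per group. […] Read-outs were mean survival time and survivors on day 14 post infection.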

[8] = test system: Trypanosoma brucei brucei; experiment: Antitrypanosomal activity against Trypanosoma brucei brucei Squib 427 infected in Swiss mouse assessed as mean survival days at 25 mg/kg, po bid for 5 days; assay type: functional
Outline: (§1)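 Acute mouse infection model with T. b. brucei. Dosing ran for 5 days after infection, orally or intraperitoneally, once or twice daily. Groups were 3 mice each, with vehicle-treated infected controls. The read-out was mean survival time in days, plus the number of survivors on day 14 post-infection.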

[9] = test system: Trypanosoma brucei brucei; experiment: Antitrypanosomal activity against Trypanosoma brucei brucei Squib 427 infected in Swiss mouse assessed as mean survival days at 10 mg/kg, ip administered as single dose for 5 days; assay type: functional; outline: as §1
[10] = test system: Trypanosoma brucei brucei; experiment: Antitrypanosomal activity against Trypanosoma brucei brucei Squib 427 infected in Swiss mouse at 50 mg/kg, po administered as single dose after 24 hrs; assay type: functional, organism-based; conditions: Squib 427, 24 h
[11] = Protein binding in 10% FBS in Trypanosoma brucei culture medium at 2 uM after 6 hrs by equilibrium dialysis and LC-MS analysis; assay type: ADME, cell-free, Bos taurus, Serum; conditions: cattle, read-out: PB
[12] = Drug level in Swiss mouse blood infected with Trypanosoma brucei brucei Squib 427 at 50 mg/kg, po bid for 5 days measured after 0.5 hrs after last dose by UPLC/MS/ESI analysis; assay type: ADME, organism-based; conditions: whole blood, read-out: Drug uptake
[13] = Drug level in Swiss mouse blood infected with Trypanosoma brucei brucei Squib 427 at 50 mg/kg, po bid for 5 days measured after 1 hr after last dose by UPLC/MS/ESI analysis; assay type: ADME, organism-based; conditions: whole blood, read-out: Drug uptake
[14] = Drug level in Swiss mouse blood infected with Trypanosoma brucei brucei Squib 427 at 25 mg/kg, po bid for 5 days measured after 0.5 hrs after last dose by UPLC/MS/ESI analysis; assay type: ADME, organism-based; conditions: whole blood, read-out: Drug uptake
[15] = Drug level in Swiss mouse blood infected with Trypanosoma brucei brucei Squib 427 at 25 mg/kg, po bid for 5 days measured after 2 hrs after last dose by UPLC/MS/ESI analysis; assay type: ADME, organism-based; conditions: whole blood, read-out: Drug uptake
[16] = Drug level in Swiss mouse blood infected with Trypanosoma brucei brucei Squib 427 at 25 mg/kg, po bid for 5 days measured after 4 hrs after last dose by UPLC/MS/ESI analysis; assay type: ADME, organism-based; conditions: whole blood, read-out: Drug uptake
[17] = Drug uptake in Swiss mouse blood at 50 mg/kg, po administered as single dose after 0.5 hrs by UPLC/MS/ESI analysis; assay type: ADME, organism-based; conditions: whole blood, read-out: Drug uptake
Outline: (§2)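 Mice were given the compound orally as a single dose of either 25 or 50 mg/kg, one group per dose. Plasma concentrations were followed over time up to 24 h, and the pharmacokinetic parameters were derived from the concentration-time profile.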

[18] = Drug uptake in Swiss mouse blood at 50 mg/kg, po administered as single dose after 1 hr by UPLC/MS/ESI analysis; assay type: ADME, organism-based; conditions: whole blood, read-out: Drug uptake; outline: as §2
[19] = Drug uptake in Swiss mouse blood at 50 mg/kg, po administered as single dose after 2 hrs by UPLC/MS/ESI analysis; assay type: ADME, organism-based; conditions: whole blood, read-out: Drug uptake; outline: as §2
[20] = Drug uptake in Swiss mouse blood at 25 mg/kg, po administered as single dose after 4 hrs by UPLC/MS/ESI analysis; assay type: ADME, organism-based; conditions: whole blood, read-out: Drug uptake; outline: as §2
[21] = Drug uptake in Swiss mouse blood at 25 mg/kg, po administered as single dose after 24 hrs by UPLC/MS/ESI analysis; assay type: ADME, organism-based; conditions: whole blood, read-out: Drug uptake; outline: as §2
[22] = Tmax in Swiss mouse infected with Trypanosoma brucei brucei Squib 427 at 50 mg/kg, po bid for 5 days after 24 hrs by UPLC/MS/ESI analysis; assay type: ADME, organism-based; conditions: in vivo
[23] = Half life in Swiss mouse infected with Trypanosoma brucei brucei Squib 427 at 50 mg/kg, po bid for 5 days after 24 hrs by UPLC/MS/ESI analysis; assay type: ADME, organism-based; conditions: in vivo
Mus musculus [24] = experiment: Apparent volume of distribution in Swiss mouse infected with Trypanosoma brucei brucei Squib 427 at 50 mg/kg, po bid for 5 days after 24 hrs by UPLC/MS/ESI analysis; assay type: ADME, organism-based; conditions: in vivo
[25] = Clearance in Swiss mouse infected with Trypanosoma brucei brucei Squib 427 at 50 mg/kg, po bid for 5 days after 24 hrs by UPLC/MS/ESI analysis; assay type: ADME, organism-based; conditions: in vivo
[26] = Tmax in Swiss mouse infected with Trypanosoma brucei brucei Squib 427 at 25 mg/kg, po administered as single dose after 24 hrs by UPLC/MS/ESI analysis; assay type: ADME, organism-based; conditions: in vivo
Mus musculus [27] = experiment: Apparent volume of distribution in Swiss mouse infected with Trypanosoma brucei brucei Squib 427 at 25 mg/kg, po administered as single dose after 24 hrs by UPLC/MS/ESI analysis; assay type: ADME, organism-based; conditions: in vivo
[28] = AUC (0 to >4 hrs) in Swiss mouse at 25 mg/kg, po administered as single dose by UPLC/MS/ESI analysis; assay type: ADME, organism-based; conditions: in vivo
Outline: (§3)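 Mice in groups received one oral dose of 25 or 50 mg/kg. Plasma concentrations were followed over time up to 24 h, and PK parameters including T1/2 were derived from the concentration–time profile.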

Mus musculus [29] = experiment: Apparent volume of distribution in Swiss mouse at 25 mg/kg, po administered as single dose after 24 hrs by UPLC/MS/ESI analysis; assay type: ADME, organism-based; conditions: in vivo; outline: as §3
[30] = Protein binding in mouse plasma assessed as drug recovery at 2 uM after 6 hrs by equilibrium dialysis and LC-MS analysis; assay type: ADME, cell-free; conditions: read-out: Drug recovery
[31] = Protein binding in 10% FBS in Trypanosoma brucei culture medium at 10 uM after 6 hrs by equilibrium dialysis and LC-MS analysis; assay type: ADME, cell-free, Bos taurus, Serum; conditions: cattle, read-out: PB

Work on Nc1nc(Nc2ccc(F)cc2)nc(Oc2ccc(F)cc2)n1 yielded an IC50 [1] of over 64 µM, an IC50 (Peritoneal macrophage) of over 64 µM and a remaining at 0.25 h, 5 µM [2] of 76%. It also gave a Stability [3] of 97%, a remaining at 0.5 h, 5 µM [4] of 85% and a remaining at 1 h, 5 µM [5] of 65%. The remaining at 1 h, 5 µM [6] was 96%, the Activity [7] was “inactive” and the MST [8] was 6 days. It also gave an MST [9] of 7 days, an IC50 [10] of 0.63 µM and a fraction unbound at 6 h, 2 µM [11] of 0.5 to 0.51. The concentration at 0.5 h [12] was 2870 ng/mL, the concentration at 1 h [13] was 3800 ng/mL and the concentration at 0.5 h [14] was 2090 ng/mL. The concentration at 2 h [15] was 1100 ng/mL, the concentration at 4 h [16] was 204 ng/mL and the concentration at 0.5 h [17] was 1780 ng/mL. For the same compound, the concentration at 1 h [18] was 1730 ng/mL, the concentration at 2 h [19] was 1630 ng/mL and the concentration at 4 h [20] was 929 ng/mL. For the same compound, the concentration at 24 h [21] was 50 ng/mL, the Tmax [22] was 1.3 h and the half-life [23] was 1.33 h. The Vz (Mus musculus [24]) was 10.9 L, the CL/F [25] was 89.9 mL/min and the Tmax [26] was 0.8 h. It also gave a Vz (Mus musculus [27]) of 13 L, an AUC at 4 h [28] of 13800 ng·h/mL and a Vz (Mus musculus [29]) of 26.7 L. For the same compound, the recovery at 6 h, 2 µM [30] was 90.2% and the fraction unbound at 6 h, 10 µM [31] was 0.498.

Reference: ChEMBL document CHEMBL4229376, “Optimization of the pharmacokinetic properties of potent anti-trypanosomal triazine derivatives” (Eur J Med Chem, 2018)
